Drawing on ChEMBL document CHEMBL3612034, “Synthesis of bicoumarin thiophosphate derivatives as steroid sulfatase inhibitors” (Eur J Med Chem, 2015), this text covers IC50 and inhibition for 14 compounds.

For orientation: IC50 means the concentration at which inhibition is half-maximal.

The target of experiment [1] is T1, Steryl-sulfatase (Homo sapiens, UniProt P08842).
T1 sequence (P08842 whole entry): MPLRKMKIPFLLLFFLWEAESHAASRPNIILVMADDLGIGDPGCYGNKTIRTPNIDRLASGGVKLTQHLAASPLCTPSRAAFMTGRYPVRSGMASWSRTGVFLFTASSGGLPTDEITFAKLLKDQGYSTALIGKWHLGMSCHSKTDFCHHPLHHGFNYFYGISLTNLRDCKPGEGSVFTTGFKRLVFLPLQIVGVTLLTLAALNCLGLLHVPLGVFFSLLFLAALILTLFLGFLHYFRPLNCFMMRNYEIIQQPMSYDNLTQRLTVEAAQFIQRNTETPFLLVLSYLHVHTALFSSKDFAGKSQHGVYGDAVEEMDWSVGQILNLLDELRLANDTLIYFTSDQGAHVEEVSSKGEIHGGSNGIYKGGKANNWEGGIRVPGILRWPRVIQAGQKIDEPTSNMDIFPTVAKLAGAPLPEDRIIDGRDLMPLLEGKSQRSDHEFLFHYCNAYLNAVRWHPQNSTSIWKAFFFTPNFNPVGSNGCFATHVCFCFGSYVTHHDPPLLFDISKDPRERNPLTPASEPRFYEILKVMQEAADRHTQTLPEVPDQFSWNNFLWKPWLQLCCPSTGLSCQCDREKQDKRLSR
Nature of the experiment: Inhibition of human placenta STS using NPS as substrate after 15 mins by microplate reader analysis. Summed up: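 Enzyme: STS extracted from human placenta and purified by multi-step chromatography. Each reaction held 20 mM Tris-HCl pH 7.4, 3 mM p-nitrophenyl sulfate (NPS), 5 U enzyme and graded inhibitor concentrations, and ran 15 min at 37 °C. Stopped with 1 M NaOH; released p-nitrophenol read at 405 nm. IC50 fitted from triplicate measurements.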

Experiment [2] deals with T2, Steryl-sulfatase (Homo sapiens) (UniProt P08842).
T2 sequence (whole entry): T1 sequence (P08842 whole entry)
As to the kind of experiment: Irreversible inhibition of human placenta STS at 100 uM preincubated for 30 mins in standard condition followed by exchange of reaction environment. Summed up: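 Purified human placental STS was run under standard assay conditions (Tris-HCl pH 7.4, NPS substrate, 37 °C) with inhibitor present. Restored enzyme activity was then measured the same way, by p-nitrophenol absorbance at 405 nm after an NaOH stop. Basal and restored activities were compared to tell reversible from irreversible inhibition.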

Experiment [3] deals with T1, Steryl-sulfatase. As to the kind of experiment: Inhibition of human placenta STS. Summed up:
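Human placental STS purified to homogeneity by multi-step chromatography. Each reaction used 5 U enzyme, 20 mM Tris-HCl pH 7.4, 3 mM p-nitrophenyl sulfate (NPS) and a range of inhibitor concentrations, for 15 min at 37 °C. NaOH stopped the reaction, and released p-nitrophenol was read at 405 nm. IC50 came from the dose-response curve, run in triplicate.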

Experiment [4] has as its target T2, Steryl-sulfatase (Homo sapiens). As to the kind of experiment: Reversible inhibition of human placenta STS at 100 uM preincubated for 30 mins in standard condition followed by exchange of reaction environment. Summed up:
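Reversibility test: the standard placental STS/NPS assay (Tris-HCl pH 7.4, 37 °C) was run with compound at a single fixed concentration. Enzyme activity was then measured again after restoration by the same p-nitrophenol absorbance read-out at 405 nm. Basal and restored activities were compared.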

Experiment [5] addresses T1, Steryl-sulfatase. As to the kind of experiment: Inhibition of recombinant human STS transfected in CHO cells using MUS as substrate after 30 mins by fluorescence assay. In kind it is cell-based.

SMILES strings stand for the structures. The source made the active and inactive calls. No cut-off for these calls is given here.

Regarding `O=c1oc2cc(OP(O)(=S)Oc3ccc4c5c(c(=O)oc4c3)CCC5)ccc2c2c1CCC2`, 26.9 µM corresponded to half-maximal inhibition at Steryl-sulfatase [1] (IC50).
In the case of `O=c1oc2cc(OP(=S)(Cl)Oc3ccc4c5c(c(=O)oc4c3)CCCC5)ccc2c2c1CCCC2`, on Steryl-sulfatase [1], the IC50 worked out at 7.76 µM. Also, the inhibition result in experiment [2] is “Active”.
Compound `COP(=S)(Oc1ccc2c3c(c(=O)oc2c1)CCCCC3)Oc1ccc2c3c(c(=O)oc2c1)CCCCC3` came in with an IC50 against Steryl-sulfatase [1] of 6.77 µM. Also, the inhibition result in experiment [2] was “Active”.
As to `NS(=O)(=O)Oc1ccc2c(c1)OC(O)C1=C2CCCCC1` (configuration not stated), the IC50 at Steryl-sulfatase [3] is 0.008 µM.
As for `O=c1oc2cc(OP(O)(=S)Oc3ccc4c5c(c(=O)oc4c3)CCCC5)ccc2c2c1CCCC2`, in experiment [4], the inhibition result was “Active”. Also, on Steryl-sulfatase [1], the IC50 amounted to 0.86 µM.
In turn, `COP(=S)(Oc1ccc2c3c(c(=O)oc2c1)CCCC3)Oc1ccc2c3c(c(=O)oc2c1)CCCC3` gave a concentration for half-maximal inhibition (IC50) at Steryl-sulfatase [1] of 14.8 µM.
In turn, `NP(=S)(Oc1ccc2c3c(c(=O)oc2c1)CCCC3)Oc1ccc2c3c(c(=O)oc2c1)CCCC3` showed a half-maximal inhibitory concentration (IC50) at Steryl-sulfatase [1] of 110 µM.
With `NP(=S)(Oc1ccc2c3c(c(=O)oc2c1)CCCCC3)Oc1ccc2c3c(c(=O)oc2c1)CCCCC3`, on Steryl-sulfatase [1], the IC50 stood at 88.8 µM.
On the same count and under the same terms, as for `O=c1oc2cc(OP(=S)(Cl)Oc3ccc4c5c(c(=O)oc4c3)CCCCC5)ccc2c2c1CCCCC2`, the figure is 7.04 µM; as for `O=c1oc2cc(OP(O)(=S)Oc3ccc4c5c(c(=O)oc4c3)CCCCC5)ccc2c2c1CCCCC2`, 5.51 µM.
Regarding `CC(C)N(C(=O)C1=CC[C@H]2[C@@H]3CCc4cc(OS(N)(=O)=O)ccc4[C@H]3CC[C@]12C)C(C)C`, on Steryl-sulfatase [5], the concentration for half-maximal inhibition (IC50) is 0.004 µM.
In the case of `NP(=S)(Oc1ccc2c3c(c(=O)oc2c1)CCC3)Oc1ccc2c3c(c(=O)oc2c1)CCC3`, the concentration for half-maximal inhibition (IC50) at Steryl-sulfatase [1] worked out at 74.3 µM.
Same read-out and setting: next, `COP(=S)(Oc1ccc2c3c(c(=O)oc2c1)CCC3)Oc1ccc2c3c(c(=O)oc2c1)CCC3`: 75 µM.
The same measure, in the same setting: as for `O=c1oc2cc(OP(=S)(Cl)Oc3ccc4c5c(c(=O)oc4c3)CCC5)ccc2c2c1CCC2`, the figure is 33.8 µM.
